Measurements published in ChEMBL document CHEMBL2384957, “Synthesis and antimicrobical evaluation of a novel class of 1,3,4-thiadiazole: derivatives bearing 1,2,4-triazolo[1,5-a]pyrimidine moiety” (2013).
≈ marks a conversion by molar mass, not a printed value.

Key:
Assay type in all cases: functional
[1] = Antifungal activity against Physalospora pyricola assessed as inhibition of mycelia elongation rate at 50 ppm after 48 hrs relative to control; conditions: Botryosphaeria berengeriana
Summary of the method: (§1)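 This was a mycelial growth assay on potato glucose agar. Samples were dissolved in DMF at 500 mg/L (stock), and 1 part solution was mixed with 9 parts thawed medium at 50 °C before plating. Solidified plates were inoculated with a 4 mm mycelium disk, inverted and incubated at 28 °C for 48 h. Medium without sample served as blank. Mycelial elongation radius was measured, in triplicate.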

[2] = tested on: Fusarium oxysporum; experiment: Antifungal activity against Fusarium oxysporum assessed as inhibition of mycelia elongation rate at 50 ppm after 48 hrs relative to control; summary of the method: as §1
[3] = Antifungal activity against Gibberella saubinettii assessed as inhibition of mycelia elongation rate at 50 ppm after 48 hrs relative to control; conditions: Fusarium graminearum
Summary of the method: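 Poisoned-agar mycelial growth test: sample dissolved in DMF at 500 mg/L, 1 mL mixed into 9 mL thawed potato glucose agar at 50 °C and poured into plates. A 4 mm mycelium disk was placed on each plate, inverted, incubated 28 °C for 48 h. Mycelial elongation radius (mm) measured against a sample-free medium blank; three replicates.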

[4] = tested on: Rhizoctonia solani; experiment: Antifungal activity against Rhizoctonia solani assessed as inhibition of mycelia elongation rate at 50 ppm after 48 hrs relative to control; summary of the method: as §1
[5] = tested on: Cercospora beticola; experiment: Antifungal activity against Cercospora beticola assessed as inhibition of mycelia elongation rate at 50 ppm after 48 hrs relative to control; summary of the method: as §1
[6] = tested on: Escherichia coli; experiment: Antibacterial activity against Escherichia coli ATCC 35218 assessed as growth inhibition after 24 hrs by two-fold serial dilution method; conditions: ATCC 35218, 24 h
Summary of the method: (§2)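 MICs were determined by two-fold serial dilution in nutrient broth, following CLSI. The inoculum came from 24 h bacterial cultures on nutrient agar at 37 ± 1 °C and was adjusted in sterile saline to 1×10⁴–10⁵ CFU/mL. Tubes were incubated at 37 ± 1 °C. MIC was read visually after 24 h, with kanamycin as the reference standard.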

[7] = tested on: Staphylococcus aureus; experiment: Antibacterial activity against Staphylococcus aureus ATCC 6538 assessed as growth inhibition after 24 hrs by two-fold serial dilution method; conditions: ATCC 6538, 24 h; summary of the method: as §2
[8] = tested on: Bacillus spizizenii; experiment: Antibacterial activity against Bacillus subtilis ATCC 6633 assessed as growth inhibition after 24 hrs by two-fold serial dilution method; conditions: ATCC 6633, 24 h; summary of the method: as §2
[9] = tested on: Pseudomonas fluorescens; experiment: Antibacterial activity against Pseudomonas fluorescens ATCC 13525 assessed as growth inhibition after 24 hrs by two-fold serial dilution method; conditions: ATCC 13525, 24 h; summary of the method: as §2

Row | SMILES | inhibition [1] [%] | inhibition at 50 ppm [2] [%] | inhibition [3] [%] | inhibition at 50 ppm [4] [%] | inhibition at 50 ppm [5] [%] | MIC [6] [µg/mL] | MIC [7] [µg/mL] | MIC [8] [µg/mL] | MIC [9] [µg/mL]
1 | OCC1=C[C@H](N[C@H]2C[C@H](CO)[C@@H](O[C@@H]3O[C@H](CO)[C@@H](O)[C@H](O)[C@H]3O)[C@H](O)[C@H]2O)[C@H](O)[C@@H](O)[C@@H]1O [VALIDAMYCIN] | 47 | 35 | 37 | 75 | 42 | – | – | – | –
2 | C=Cc1ccc(CSc2nnc(CSc3nc4nc(C)cc(C)n4n3)s2)cc1 | 72 | 42 | 78 | 50 | 54 | 12.5 (≈ 29.3 µM) | 12.5 (≈ 29.3 µM) | 50 (≈ 117 µM) | 100 (≈ 234 µM)
3 | CC(C)(C)C(=O)C(Oc1ccc(Cl)cc1)n1cncn1 (centres undefined) [TRIADIMEFON] | 55 | 37 | 81 | 40 | 35 | – | – | – | –
4 | COc1cccc(CSc2nnc(CSc3nc4nc(C)cc(C)n4n3)s2)c1 | 69 | 44 | 67 | 49 | 62 | 25 (≈ 58.1 µM) | 12.5 (≈ 29 µM) | 50 (≈ 116 µM) | > 100
5 | Cc1cc(C)n2nc(SCc3nnc(SCc4ccc(Br)cc4F)s3)nc2n1 | 82 | 38 | 35 | 75 | 62 | 6.25 (≈ 12.6 µM) | > 100 | 50 (≈ 101 µM) | 12.5 (≈ 25.1 µM)
6 | COC(=O)Nc1nc2ccccc2[nH]1 [CARBENDAZIM] | 74 | 48 | 75 | 62 | 66 | – | – | – | –
7 | Cc1cc(C)n2nc(SCc3nnc(SCc4ccc(F)cc4)s3)nc2n1 | 79 | 42 | 18 | 55 | 60 | 12.5 (≈ 29.9 µM) | > 100 | 50 (≈ 119 µM) | 50 (≈ 119 µM)
8 | Cc1cc(C)n2nc(SCc3nnc(SCc4cccc(Br)c4)s3)nc2n1 | 58 | 56 | 47 | 67 | 77 | 50 (≈ 104 µM) | > 100 | 12.5 (≈ 26.1 µM) | 50 (≈ 104 µM)
9 | Cc1cc(C)n2nc(SCc3nnc(SCc4ccc(Br)cc4)s3)nc2n1 | 76 | 62 | 25 | 51 | 43 | 12.5 (≈ 26.1 µM) | > 100 | > 100 | 100 (≈ 209 µM)
10 | Cc1cc(C)n2nc(SCc3nnc(SCc4cccc([N+](=O)[O-])c4)s3)nc2n1 | 63 | 28 | 64 | 64 | 70 | 25 (≈ 56.1 µM) | 25 (≈ 56.1 µM) | 25 (≈ 56.1 µM) | 25 (≈ 56.1 µM)
11 | Cc1cc(C)n2nc(SCc3nnc(SCc4cccc(Cl)c4)s3)nc2n1 | 66 | 57 | 15 | 53 | 57 | 25 (≈ 57.5 µM) | > 100 | 50 (≈ 115 µM) | 100 (≈ 230 µM)
12 | Cc1ccc(CSc2nnc(CSc3nc4nc(C)cc(C)n4n3)s2)cc1 | 74 | 65 | 32 | 57 | 38 | 12.5 (≈ 30.2 µM) | > 100 | > 100 | 50 (≈ 121 µM)
13 | Cc1cc(C)n2nc(SCc3nnc(SCc4ccc(F)cc4F)s3)nc2n1 | 86 | 56 | 64 | 79 | 64 | 3.13 (≈ 7.17 µM) | 25 (≈ 57.3 µM) | 25 (≈ 57.3 µM) | 12.5 (≈ 28.6 µM)
14 | Cc1cc(C)n2nc(SCc3nnc(SCc4c(F)cccc4F)s3)nc2n1 | 73 | 36 | 33 | 83 | 60 | 12.5 (≈ 28.6 µM) | > 100 | 50 (≈ 115 µM) | 6.25 (≈ 14.3 µM)
15 | Cc1cc(C)n2nc(SCc3nnc(SCc4ccccc4Cl)s3)nc2n1 | 77 | 40 | 45 | 61 | 43 | 12.5 (≈ 28.7 µM) | > 100 | > 100 | 100 (≈ 230 µM)
16 | Cc1cc(C)n2nc(SCc3nnc(SCc4ccc(C)c([N+](=O)[O-])c4)s3)nc2n1 | 68 | 40 | 41 | 89 | 78 | 25 (≈ 54.4 µM) | > 100 | 12.5 (≈ 27.2 µM) | 12.5 (≈ 27.2 µM)
17 | Cc1cc(C)n2nc(SCc3nnc(SCc4cc(F)cc(F)c4)s3)nc2n1 | 68 | 38 | 41 | 75 | 61 | 25 (≈ 57.3 µM) | > 100 | 50 (≈ 115 µM) | 12.5 (≈ 28.6 µM)
18 | Cc1cc(C)n2nc(SCc3nnc(SCc4cccc(F)c4)s3)nc2n1 | 71 | 45 | 17 | 60 | 41 | 12.5 (≈ 29.9 µM) | > 100 | > 100 | 50 (≈ 119 µM)
19 | Cc1cccc(CSc2nnc(CSc3nc4nc(C)cc(C)n4n3)s2)c1 | 72 | 55 | 45 | 54 | 43 | 12.5 (≈ 30.2 µM) | > 100 | > 100 | 50 (≈ 121 µM)
20 | Cc1ccc(CSc2nnc(CSc3nc4nc(C)cc(C)n4n3)s2)c([N+](=O)[O-])c1 | 78 | 54 | 66 | 80 | 64 | 12.5 (≈ 27.2 µM) | 25 (≈ 54.4 µM) | 25 (≈ 54.4 µM) | 1.56 (≈ 3.39 µM)
21 | Cc1cc(C)n2nc(SCc3nnc(SCc4ccccc4Br)s3)nc2n1 | 75 | 40 | 44 | 63 | 45 | 12.5 (≈ 26.1 µM) | > 100 | > 100 | 25 (≈ 52.1 µM)
22 | Cc1cc(C)n2nc(SCc3nnc(SCc4ccccc4F)s3)nc2n1 | 78 | 55 | 45 | 68 | 39 | 12.5 (≈ 29.9 µM) | > 100 | > 100 | 25 (≈ 59.7 µM)
23 | Cc1cc(C)n2nc(SCc3nnc(SCc4ccccc4C)s3)nc2n1 | 73 | 50 | 48 | 55 | 36 | 12.5 (≈ 30.2 µM) | > 100 | > 100 | 25 (≈ 60.3 µM)
24 | NC[C@H]1O[C@H](O[C@H]2[C@H](O)[C@@H](O[C@H]3O[C@H](CO)[C@@H](O)[C@H](N)[C@H]3O)[C@H](N)C[C@@H]2N)[C@H](O)[C@@H](O)[C@@H]1O [KANAMYCIN] | – | – | – | – | – | 1.56 (≈ 3.22 µM) | 3.13 (≈ 6.46 µM) | 0.78 (≈ 1.61 µM) | 3.13 (≈ 6.46 µM)
